The results in this text go back to PubChem BioAssay.

Each structure is given as a SMILES string. The source made the active and inactive calls.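 The calls were made as follows, unless noted: active = viability at or under a set limit in both replicates, limit being median viability minus 3 SD (cut at about 48% in these data, passing the limit was not always enough); inconclusive = at or under the limit in just one replicate; inactive = at or above the limit in both replicates.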

The nature of experiment [1]: Her2 expression decrease, cell viability multiplex – SKBR3 breast tumor cells, AlphaScreen, ATP viability, primary screen (AID 461;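 active = Her2 level under about 52% in both replicate screens, with viability over 70% of control, limit read from the data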;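 as to Her2 level: lower value means less Her2 protein in the cells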;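 as to viability: percent of carrier control wells set as 100% viability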). Particulars: SKBR3 Her2 protein level, 18-24 h, measured here: SKBR3 viability, ATP luminescence, at 10 µM. A general note: Bead proximity is the source of the signal in Alpha formats.
The target in experiment [2] is Receptor tyrosine-protein kinase erbB-2 (Homo sapiens) (UniProt P04626). Described as above. The note with it: 18-24 h, at 10 µM, stronger effect = lower value.
Chain of Receptor tyrosine-protein kinase erbB-2 (Homo sapiens) (P04626 whole entry, looked up): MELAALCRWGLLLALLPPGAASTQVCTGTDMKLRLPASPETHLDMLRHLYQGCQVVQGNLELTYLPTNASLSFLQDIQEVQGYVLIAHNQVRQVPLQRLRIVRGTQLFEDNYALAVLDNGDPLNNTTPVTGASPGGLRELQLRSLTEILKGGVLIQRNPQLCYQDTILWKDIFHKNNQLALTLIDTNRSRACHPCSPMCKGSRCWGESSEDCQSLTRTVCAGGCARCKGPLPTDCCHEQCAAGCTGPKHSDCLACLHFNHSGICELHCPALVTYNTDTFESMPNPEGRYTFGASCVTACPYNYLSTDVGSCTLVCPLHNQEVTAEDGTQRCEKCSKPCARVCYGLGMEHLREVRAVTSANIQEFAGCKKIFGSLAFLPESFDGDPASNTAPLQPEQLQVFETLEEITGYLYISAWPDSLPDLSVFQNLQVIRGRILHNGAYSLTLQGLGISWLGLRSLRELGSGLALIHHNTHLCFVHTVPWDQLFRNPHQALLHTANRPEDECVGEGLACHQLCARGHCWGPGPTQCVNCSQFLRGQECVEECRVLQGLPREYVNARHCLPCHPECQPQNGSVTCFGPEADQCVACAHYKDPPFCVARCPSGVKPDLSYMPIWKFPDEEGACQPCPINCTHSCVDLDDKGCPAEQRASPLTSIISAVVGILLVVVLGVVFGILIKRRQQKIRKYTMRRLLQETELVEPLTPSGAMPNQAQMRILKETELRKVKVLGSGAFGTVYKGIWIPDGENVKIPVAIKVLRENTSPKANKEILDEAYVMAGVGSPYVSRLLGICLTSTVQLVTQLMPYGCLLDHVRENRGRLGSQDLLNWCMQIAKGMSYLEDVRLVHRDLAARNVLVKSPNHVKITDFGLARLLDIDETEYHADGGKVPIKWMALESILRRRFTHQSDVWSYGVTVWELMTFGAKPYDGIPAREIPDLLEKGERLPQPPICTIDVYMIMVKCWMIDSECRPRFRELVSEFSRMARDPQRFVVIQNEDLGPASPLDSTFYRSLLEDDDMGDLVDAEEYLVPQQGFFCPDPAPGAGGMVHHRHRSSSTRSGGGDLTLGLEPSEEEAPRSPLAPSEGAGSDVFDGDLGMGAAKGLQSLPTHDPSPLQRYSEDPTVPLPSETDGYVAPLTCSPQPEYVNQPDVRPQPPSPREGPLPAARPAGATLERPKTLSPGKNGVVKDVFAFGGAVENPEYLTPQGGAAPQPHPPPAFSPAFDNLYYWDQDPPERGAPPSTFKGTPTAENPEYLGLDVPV
Experiment [3] in a line: reduced viability of SK-BR-3 breast cancer cells – cell-based, 24 h, human, pilot screen (AID 572;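 active = viability at or below 10% of carrier control in both of two separate runs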;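 also: compound exposure lasted between 18 and 24 h rather than exactly 24 h; 100% = carrier-treated control wells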). The note with it: SK-BR-3 viability, CellTiter-Glo luminescence, at 10 µM, stronger effect = lower value.
A short description of experiment [4]: HUVEC growth inhibition – cell-based, human, primary screen (AID 575;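 active = viability at or below 30% in both replicate assays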;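 also: 100% = median of untreated cell wells with 0.1% DMSO on each plate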). Particulars: HUVEC proliferation, CellTiter-Glo luminescence, 72 h; at 10 µM; stronger effect = lower value. An outline of the steps:
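Test system: HUVEC primary cells. Quantity: 1250 endothelial cells in each well. Dosing: single-point 10 µM, DMSO 0.1% final. Incubation: 72 h treatment at 37 °C. Measured by: CTG luminescence. Control set: DMSO cell controls and MePR drug controls. Plate: collagen-coated 384-well format.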

Experiment [5] in a line: H69AR cell proliferation blockers – human, duplicate replicates, primary screen (AID 580).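 Also: 100% = mean luminescence of untreated wells and 0% = no signal.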 Particulars: H69AR lung tumor cells viability, ATP luminescence, 72 h; at 10 µM; stronger effect = lower value.
Experiment [6] in a line: MRP1 drug-resistance reversers in H69AR cells – cell-based, doxorubicin co-treatment, pilot screen (AID 601;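 active = viability loss from added drug above about 55%, and viability with drug at most 40%, in both replicates, limit read from the data, passing the limit was not always enough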). Particulars: CellTiter-Glo, 72 h, at 10 µM; for differential viability (reversal): stronger effect = higher value. In general terms: ATP-based viability assays read luminescence as a measure of living cells.
A short description of experiment [7]: yeast transport mutant growth inhibition pilot in 384-well plates, post-Golgi transport modulator project (AID 636; in the data active = inhibition above about 31%). Particulars: absorbance 615 nm, about 18 h, stronger effect = higher value.
The nature of experiment [8]: growth suppression of yeast trafficking mutant, preliminary HTS, modulators of trafficking downstream of Golgi apparatus project, 1536-format plate, OD 615 nm (AID 637; in the data active = inhibition above about 30%). The note with it: yeast transport mutant growth, absorbance 615 nm, 18 h; stronger effect = higher value.
The mark [9] stands for this setting: H69AR cells + 2 uM doxorubicin, measured here: viability with 2 uM doxorubicin, stronger effect = lower value.
The mark [10] stands for this setting: H69AR cells, compound alone cytotoxicity.

In general, viability refers to a read-out of living cells in per cent, often relative to untreated cells. One may read the inhibition as the drop in the measured response relative to a control, in per cent. Take `CCS(=O)(=O)NCCc1cc2c(OC)ccc(OC)c2[nH]c1=O`: the viability was 95.5% in experiment [1]; 95.5% (inactive) in experiment [3]; 106% (inactive) in experiment [4]; 98.8% (inactive) in experiment [5]; 86.8% in experiment [6] (setting [9]); 98.8% in experiment [6] (setting [10]). The Her2 level in experiment [2] is 88.5% (inactive). Also, the differential viability (reversal) in experiment [6] (H69AR cells + 2 uM doxorubicin) is 12.1% (inactive). Also, the inhibition was -9.45% (inactive) in experiment [7] and 0.48% (inactive) in experiment [8].
Consider `COc1ccc(S(=O)(=O)N2CCCC2C(=O)Nc2ccc(C)cc2)cc1` (stereo not given), for which the viability in experiment [1] was 88%; in experiment [3] it was 88% (inactive); in experiment [4], 92.2% (inactive); in experiment [5] it was 89.2% (inactive); in experiment [6] (setting [9]), 98%; in experiment [6] (setting [10]) it was 89.2%. The Her2 level in experiment [2] was 105% (inactive). In experiment [6] (H69AR cells + 2 uM doxorubicin), the differential viability (reversal) is -8.78% (inactive). For the same compound, the inhibition in experiment [7] was -4.86% (inactive); in experiment [8], -4.1% (inactive).
Regarding `COc1ccccc1Nc1nc2ccccc2[nH]1`, the viability is 92% in experiment [1]; 92% (inactive) in experiment [3]; 86.3% (inactive) in experiment [4]; 72.8% (inactive) in experiment [5]; 83.4% in experiment [6] (setting [9]); 72.8% in experiment [6] (setting [10]). In addition, in experiment [2], the Her2 level was 93.5% (inactive). In addition, the differential viability (reversal) in experiment [6] (H69AR cells + 2 uM doxorubicin) was -10.6% (inactive). Further, the inhibition in experiment [7] was -9.07% (inactive); in experiment [8] it was -7.94% (inactive).
With `O=C(NCN1CCCCC1)c1cnccn1`, the viability in experiment [1] is 95.5%; in experiment [3], 95.5% (inactive); in experiment [4], 103% (inactive); in experiment [5], 89.9% (inactive); in experiment [6] (setting [9]), 106%; in experiment [6] (setting [10]) it was 89.9%. In experiment [2], the Her2 level is 86% (inactive). Also, the differential viability (reversal) in experiment [6] (H69AR cells + 2 uM doxorubicin) was -16.5% (inactive). Also, the inhibition is -2.47% (inactive) in experiment [7] and -1.15% (inactive) in experiment [8].
On to `Cc1c(C#N)sc2nc(-c3ccccc3)nc(N3CCCC3)c12`, for which the viability in experiment [1] is 85.5%; in experiment [3] it was 85.5% (inactive); in experiment [4], 82.1% (inactive); in experiment [5], 77% (inactive); in experiment [6] (setting [9]), 88.1%; in experiment [6] (setting [10]), 77%. The Her2 level in experiment [2] was 83% (inactive). Moreover, in experiment [6] (H69AR cells + 2 uM doxorubicin), the differential viability (reversal) is -11.2% (inactive). Also, the results for the inhibition in experiment [7] and in experiment [8] were -3.59% (inactive) and -8% (inactive), respectively.
On to `CC(C)(C)Nc1nc(OCC(F)(F)F)nc(OCC(F)(F)F)n1`, for which the viability is 108% in experiment [1]; 108% (inactive) in experiment [3]; 98.8% (inactive) in experiment [4]; 89.1% (inactive) in experiment [5]; 90.1% in experiment [6] (setting [9]); 89.1% in experiment [6] (setting [10]). For the same compound, the Her2 level in experiment [2] is 89% (inactive). Also, the differential viability (reversal) in experiment [6] (H69AR cells + 2 uM doxorubicin) was -0.98% (inactive). Also, the inhibition is -5.26% (inactive) in experiment [7] and -10.6% (inactive) in experiment [8].
Consider `O=C(COc1ccccc1F)NC1CC1`, for which the viability in experiment [1] was 94.5%; in experiment [3], 94.5% (inactive); in experiment [4], 88.7% (inactive); in experiment [5], 107% (inactive); in experiment [6] (setting [9]) it was 95%; in experiment [6] (setting [10]) it was 107%. Besides, the Her2 level in experiment [2] is 88.5% (inactive). Besides, the differential viability (reversal) in experiment [6] (H69AR cells + 2 uM doxorubicin) was 11.7% (inactive). In addition, the inhibition is -6.58% (inactive) in experiment [7] and -2.5% (inactive) in experiment [8].
Consider `CCc1nnc(NC(=O)CSc2nnc(CSc3nc(C)cc(C)n3)n2CC)s1`, for which the viability in experiment [1] was 100%; in experiment [3], 100% (inactive); in experiment [4], 84.1% (inactive); in experiment [5], 88.7% (inactive); in experiment [6] (setting [9]), 86.9%; in experiment [6] (setting [10]), 88.7%. In experiment [2], the Her2 level is 116% (inactive). Also, the differential viability (reversal) in experiment [6] (H69AR cells + 2 uM doxorubicin) was 1.79% (inactive). Besides, the inhibition was 0.77% (inactive) in experiment [7] and 22.5% (inactive) in experiment [8].
For `CCOc1cc(C2C(C#N)=C(N)OC(C)=C2C(C)=O)cc(Br)c1O` (stereo not given), the viability in experiment [1] is 114%; in experiment [3], 114% (inactive); in experiment [4] it was 120% (inactive); in experiment [5] it was 90.3% (inactive); in experiment [6] (setting [9]), 84.2%; in experiment [6] (setting [10]) it was 90.3%. In experiment [2], the Her2 level was 91% (inactive). Moreover, the differential viability (reversal) in experiment [6] (H69AR cells + 2 uM doxorubicin) was 6.05% (inactive). Also, the inhibition is -5.95% (inactive) in experiment [7] and -6.83% (inactive) in experiment [8].
For `CCCc1cc(C(N)=O)c(NC(=O)c2ccco2)s1`, the viability was 102% in experiment [1]; 102% (inactive) in experiment [3]; 94.2% (inactive) in experiment [4]; 87.3% (inactive) in experiment [5]; 93.3% in experiment [6] (setting [9]); 87.3% in experiment [6] (setting [10]). Besides, the Her2 level in experiment [2] was 73.5% (inactive). Further, the differential viability (reversal) in experiment [6] (H69AR cells + 2 uM doxorubicin) is -5.96% (inactive). For the same compound, the inhibition in experiment [7] was -3.29% (inactive); in experiment [8], 1.15% (inactive).
As for `CCN(CCNC(=O)C1CCN(S(C)(=O)=O)CC1)c1ccccc1`, the viability was 91% in experiment [1]; 91% (inactive) in experiment [3]; 93.3% (inactive) in experiment [4]; 88.2% (inactive) in experiment [5]; 82.8% in experiment [6] (setting [9]); 88.2% in experiment [6] (setting [10]). Also, the Her2 level in experiment [2] was 104% (inactive). Besides, the differential viability (reversal) in experiment [6] (H69AR cells + 2 uM doxorubicin) was 5.42% (inactive). In addition, the inhibition in experiment [7] is -1.67% (inactive); in experiment [8] it was -1% (inactive).
Regarding `O=C(O)c1[nH]nc2c1COc1ccccc1-2`, the viability in experiment [1] was 93.5%; in experiment [3] it was 93.5% (inactive); in experiment [4] it was 109% (inactive); in experiment [5] it was 100% (inactive); in experiment [6] (setting [9]) it was 93.3%; in experiment [6] (setting [10]) it was 100%. Also, in experiment [2], the Her2 level is 92% (inactive). For the same compound, in experiment [6] (H69AR cells + 2 uM doxorubicin), the differential viability (reversal) is 7.14% (inactive). Further, the inhibition was -0.92% (inactive) in experiment [7] and 2.95% (inactive) in experiment [8].
Consider `N#Cc1c(/N=C/c2cccs2)sc2c1CCCCC2`, for which the viability in experiment [1] is 98.5%; in experiment [3], 98.5% (inactive); in experiment [4] it was 66.5% (inactive); in experiment [5], 90.3% (inactive); in experiment [6] (setting [9]), 73.9%; in experiment [6] (setting [10]), 90.3%. Further, in experiment [2], the Her2 level was 88.5% (inactive). The differential viability (reversal) in experiment [6] (H69AR cells + 2 uM doxorubicin) was 16.3% (inactive). Also, the inhibition in experiment [7] is -5.33% (inactive); in experiment [8], 5.74% (inactive).
As to `Cc1nc2ccccc2cc1C(=O)NCc1ccco1`, the viability in experiment [1] was 130%; in experiment [3], 130% (inactive); in experiment [4], 91.3% (inactive); in experiment [5], 93.3% (inactive); in experiment [6] (setting [9]), 85.1%; in experiment [6] (setting [10]) it was 93.3%. Further, the Her2 level in experiment [2] is 90% (inactive). Further, the differential viability (reversal) in experiment [6] (H69AR cells + 2 uM doxorubicin) was 8.23% (inactive). The inhibition in experiment [7] is -4.93% (inactive); in experiment [8], 7.42% (inactive).
With `CCOC(=O)c1[nH]cc(-c2ccccc2)c1N1CCOCC1`, the viability is 92.5% in experiment [1]; 92.5% (inactive) in experiment [3]; 98% (inactive) in experiment [4]; 94.7% (inactive) in experiment [5]; 85.5% in experiment [6] (setting [9]); 94.7% in experiment [6] (setting [10]). In addition, the Her2 level in experiment [2] was 89.5% (inactive). In experiment [6] (H69AR cells + 2 uM doxorubicin), the differential viability (reversal) was 9.26% (inactive). The inhibition is -2.5% (inactive) in experiment [7] and 0.55% (inactive) in experiment [8].
In the case of `CCOC(=O)c1[nH]c(=O)c2ccccc2c1O`, the viability was 106% in experiment [1]; 106% (inactive) in experiment [3]; 95.8% (inactive) in experiment [4]; 90.8% (inactive) in experiment [5]; 90.8% in experiment [6] (setting [9]); 90.8% in experiment [6] (setting [10]). Moreover, the Her2 level in experiment [2] was 94.5% (inactive). Moreover, in experiment [6] (H69AR cells + 2 uM doxorubicin), the differential viability (reversal) is -0.03% (inactive). Further, the values for the inhibition in experiment [7] and in experiment [8] were -10% (inactive) and -8.41% (inactive), respectively.
